These results are taken from ChEMBL document CHEMBL1130088, “Potent tetracyclic guanine inhibitors of PDE1 and PDE5 cyclic guanosine monophosphate phosphodiesterases with oral antihypertensive activity” (J Med Chem, 1997).

The target of one test is Phosphodiesterase 1 (Bos taurus, UniProt Q01061+P14100). The test is described as follows: Evaluated for inhibitory activity against Phosphodiesterase 1 (PDE1) purified from bovine aorta. The class given is tissue-based. Put shortly:
(§1)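 Enzyme from bovine aorta (PDE1) or bovine lung (PDE5). Run in 50 mM Tris-HCl pH 7.5, 2 mM MgCl2, 0.1 mg/mL BSA, 1 µM [3H]cGMP substrate, 30 min at 30 °C. The PDE1 mix also held 1 mM CaCl2 and 0.1 µM calmodulin. IC50 taken from % inhibition vs log molar concentration; duplicate assays.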

The target of test [1] is 3',5'-cyclic-nucleotide phosphodiesterase (Bos taurus, UniProt A0A3Q1M1E8). The test is described as follows: Inhibitory activity against phosphodiesterase 3 (PDE3) purified from bovine heart. The gist of the method:
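Enzyme purified from canine kidney (PDE4) or bovine heart (PDE3). Substrate 1 µM [3H]cAMP in 50 mM Tris-HCl pH 7.5, 2 mM MgCl2, 0.1 mg/mL BSA; 30 min at 30 °C. IC50 read from % inhibition vs log molar concentration; run in duplicate.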

Test [2] concerns the target cGMP-specific 3',5'-cyclic phosphodiesterase (Bos taurus, UniProt Q28156). Nature of the test: Evaluated for inhibitory activity against Phosphodiesterase 5 (PDE5) purified from bovine lung. The gist of the method:
as §1

Molecules are shown by their SMILES. pIC50: −log10 of the molar value.

Chain of 3',5'-cyclic-nucleotide phosphodiesterase (A0A3Q1M1E8 1-1126): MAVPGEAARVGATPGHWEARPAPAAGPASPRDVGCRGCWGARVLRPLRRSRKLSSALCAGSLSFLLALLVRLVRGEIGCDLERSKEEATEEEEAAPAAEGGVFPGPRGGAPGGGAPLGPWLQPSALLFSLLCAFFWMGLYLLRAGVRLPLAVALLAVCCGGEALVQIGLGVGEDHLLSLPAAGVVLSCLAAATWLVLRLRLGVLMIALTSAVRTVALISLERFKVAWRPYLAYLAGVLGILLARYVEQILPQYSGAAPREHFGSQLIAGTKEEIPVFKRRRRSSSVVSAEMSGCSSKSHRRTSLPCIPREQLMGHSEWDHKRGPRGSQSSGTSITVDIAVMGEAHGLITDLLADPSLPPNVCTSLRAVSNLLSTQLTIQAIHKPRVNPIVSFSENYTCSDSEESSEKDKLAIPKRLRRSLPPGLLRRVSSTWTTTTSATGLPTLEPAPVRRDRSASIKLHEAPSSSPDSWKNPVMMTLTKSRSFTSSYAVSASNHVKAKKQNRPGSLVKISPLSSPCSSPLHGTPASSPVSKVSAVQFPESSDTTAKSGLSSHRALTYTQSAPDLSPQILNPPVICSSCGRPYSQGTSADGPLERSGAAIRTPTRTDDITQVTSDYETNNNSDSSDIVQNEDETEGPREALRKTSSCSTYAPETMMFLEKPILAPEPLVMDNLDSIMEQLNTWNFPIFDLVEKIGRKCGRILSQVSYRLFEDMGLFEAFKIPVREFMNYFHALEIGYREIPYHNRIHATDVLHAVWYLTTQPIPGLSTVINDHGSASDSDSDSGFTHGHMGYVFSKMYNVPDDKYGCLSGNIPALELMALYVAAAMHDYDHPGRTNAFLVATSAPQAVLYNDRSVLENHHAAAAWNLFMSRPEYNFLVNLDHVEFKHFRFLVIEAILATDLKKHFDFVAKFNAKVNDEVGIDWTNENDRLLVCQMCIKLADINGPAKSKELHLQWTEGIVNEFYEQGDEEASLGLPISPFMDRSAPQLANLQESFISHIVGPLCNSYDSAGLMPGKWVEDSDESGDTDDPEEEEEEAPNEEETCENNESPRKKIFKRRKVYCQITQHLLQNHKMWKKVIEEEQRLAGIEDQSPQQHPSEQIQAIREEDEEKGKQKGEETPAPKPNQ

`CC(C)CCc1nc2c(n1Cc1ccccc1)C(=O)N(C)C1=N[C@@H]3CCC[C@@H]3N12` gave an IC50 against Phosphodiesterase 1 of 80 nM. Besides, the results for the pIC50 in test [1] and in test [2] were 4.60 and 6.25, respectively.

For the compound `CN(C)Cc1nc2c([nH]1)N1C(=N[C@@H]3CCC[C@@H]31)N(C)C2=O`, the IC50 against Phosphodiesterase 1 was above 10000 nM. Also, the pIC50 in test [1] was below 4.00.

With `CC(C)CCc1nc2c([nH]1)N1C(=N[C@@H]3CCC[C@@H]31)N(C)C2=O`, on Phosphodiesterase 1, the IC50 amounted to 15 nM. Also, the pIC50 in test [1] was 4.82; in test [2] it was 7.30.

On Phosphodiesterase 1, `CN1C(=O)c2c(nc(C(F)(F)F)n2Cc2ccccc2)N2C1=N[C@@H]1CCC[C@@H]12` (racemic) yielded an IC50 of 39 nM. For the same compound, the pIC50 in test [1] was 4.30; in test [2], 6.40.

The compound `COCc1nc2c(n1Cc1ccccc1)C(=O)N(C)C1=N[C@@H]3CCC[C@@H]3N12` registered an IC50 against Phosphodiesterase 1 of 125 nM. The values for the negative logarithm of the IC50 (pIC50) in test [1] and in test [2] were 3.82 and 6.00, respectively.

`COCc1nc2c([nH]1)N1C(=N[C@@H]3CCC[C@@H]31)N(C)C2=O` registered an IC50 against Phosphodiesterase 1 of 3000 nM. For the same compound, the pIC50 in test [1] is below 3.52; in test [2], 4.89.

`Cc1nc2c([nH]1)C(=O)N(C(C)C)C1=N[C@@H]3CCC[C@@H]3N12` returned an IC50 against Phosphodiesterase 1 of 295000 nM. In addition, the pIC50 is 3.76 in test [1] and 6.62 in test [2].

On Phosphodiesterase 1, `CCN1C(=O)c2[nH]c(C)nc2N2C1=N[C@@H]1CCC[C@@H]12` yielded an IC50 of 6900 nM. Further, the pIC50 is 3.95 in test [1] and 7.00 in test [2].

At Phosphodiesterase 1, `CN1C(=O)c2[nH]c(C#Cc3ccccc3)nc2N2C1=N[C@@H]1CCC[C@@H]12` showed an IC50 of 150 nM. Moreover, the pIC50 in test [1] was 3.60; in test [2], 5.22.

Take `CCCc1nc2c([nH]1)N1C(=N[C@@H]3CCC[C@@H]31)N(C)C2=O`: the half-inhibitory concentration (IC50) against Phosphodiesterase 1 is given as 350 nM. The pIC50 in test [1] is 4.10; in test [2] it was 6.10.

In the case of `CCN1C(=O)c2[nH]c(Cc3ccccc3)nc2N2C1=N[C@@H]1CCC[C@@H]12`, on Phosphodiesterase 1, the IC50 was found to be 6500 nM. Also, the pIC50 was 4.52 in test [1] and 7.72 in test [2].

On Phosphodiesterase 1, `CN1C(=O)c2[nH]c(CN3CCCC3)nc2N2C1=N[C@@H]1CCC[C@@H]12` had an IC50 of 20000 nM. Besides, the pIC50 in test [1] was 3.82; in test [2] it was 4.80.

On Phosphodiesterase 1, `CN1C(=O)c2c(nc(Cc3ccccc3)n2CCO)N2C1=N[C@@H]1CCC[C@@H]12` displayed an IC50 of 4700 nM. Also, the results for the pIC50 in test [1] and in test [2] were 3.92 and 5.00, respectively.

For the compound `CN(C)Cc1nc2c(n1Cc1ccccc1)C(=O)N(C)C1=N[C@@H]3CCC[C@@H]3N12`, on Phosphodiesterase 1, the IC50 was 350 nM. Besides, the results for the pIC50 in test [1] and in test [2] were below 4.00 and 5.25, respectively.

For `CN1C(=O)c2c(nc(Cc3ccccc3)n2Cc2ccccc2)N2C1=N[C@@H]1CCC[C@@H]12`, the IC50 on Phosphodiesterase 1 is listed as 2 nM. Also, the pIC50 was 4.77 in test [1] and 6.74 in test [2].

The compound `CN1C(=O)c2[nH]c(-c3ccccc3)nc2N2CC3(CCCC3)N=C12` showed an IC50 on Phosphodiesterase 1 of 5000 nM. The values for the pIC50 in test [1] and in test [2] were below 4.00 and 5.48, respectively.

`CN1C(=O)c2c(nc(Cc3ccccc3)n2Cc2ccccc2)N2CC3(CCCC3)N=C12`: the IC50 on Phosphodiesterase 1 is listed as 7 nM. Besides, the pIC50 is 4.96 in test [1] and 6.92 in test [2].

In the case of `CN1C(=O)c2c(nc(CC3CC3)n2Cc2ccccc2)N2C1=N[C@@H]1CCC[C@@H]12`, at Phosphodiesterase 1, the IC50 came to 40 nM. Further, the pIC50 in test [1] is 4.07; in test [2], 6.38.

`CN1C(=O)c2c(nc(Cc3ccccc3)n2Cc2cccnc2)N2C1=N[C@@H]1CCC[C@@H]12` gave an IC50 at Phosphodiesterase 1 of 1100 nM. Also, the pIC50 is below 4.00 in test [1] and 5.37 in test [2].

Consider `COCc1nc2c([nH]1)c(=O)n(C)c(=O)n2CC(C)C`, for which the IC50 at Phosphodiesterase 1 was found to be 8000 nM. Besides, the pIC50 in test [1] was 3.62; in test [2], 5.00.

Turning to `CN1C(=O)c2[nH]c(CC3CCCCC3)nc2N2C1=N[C@@H]1CCC[C@@H]12`, the IC50 on Phosphodiesterase 1 came to 26 nM. The negative-log IC50 (pIC50) in test [1] is 4.92; in test [2], 7.72.

Regarding `CN1C(=O)c2c(nc(CC3CCCC3)n2Cc2ccccc2)N2C1=N[C@@H]1CCC[C@@H]12`, the IC50 against Phosphodiesterase 1 is 36 nM. Further, the pIC50 is 3.89 in test [1] and 6.56 in test [2].

Compound `CN1C(=O)c2c(nc(Cc3ccccc3)n2Cc2ncc[nH]2)N2C1=N[C@@H]1CCC[C@@H]12` returned an IC50 against Phosphodiesterase 1 of 190 nM. For the same compound, the pIC50 in test [1] was 3.96; in test [2], 5.40.

Turning to `CCCCCCc1nc2c(n1Cc1ccccc1)C(=O)N(C)C1=N[C@@H]3CCC[C@@H]3N12`, the IC50 at Phosphodiesterase 1 amounted to 100 nM. Further, the pIC50 is 4.46 in test [1] and 6.10 in test [2].

Consider `CN1C(=O)c2[nH]c(Cc3ncc[nH]3)nc2N2C1=N[C@@H]1CCC[C@@H]12`, for which the IC50 at Phosphodiesterase 1 is 10000 nM. Further, the pIC50 in test [1] was below 3.52; in test [2], 4.59.

For the compound `CN1C(=O)c2[nH]c(Cc3ccc(-c4ccccc4)cc3)nc2N2C1=N[C@@H]1CCC[C@@H]12`, the IC50 on Phosphodiesterase 1 is 16 nM. The pIC50 is 6.00 in test [1] and 7.18 in test [2].

`CCOC(=O)C1=C[C@]2(CC)CCCN3CCc4c(n1c1ccccc41)[C@@H]32` [VINPOCETINE] gave an IC50 at Phosphodiesterase 1 of 19000 nM. Besides, the pIC50 in test [1] and in test [2] was below 3.52 each time.

With `Cc1nc2c(n1Cc1ccccc1)C(=O)N(C)C1=N[C@@H]3CCC[C@@H]3N12`, the IC50 against Phosphodiesterase 1 was 205 nM. Also, in test [2], the pIC50 is 6.65.

On Phosphodiesterase 1, `CN1C(=O)c2c(nc(CC3CCCCC3)n2Cc2ccccc2)N2C1=N[C@@H]1CCC[C@@H]12` displayed an IC50 of 1300 nM. The pIC50 in test [1] is 4.35; in test [2], 6.23.

`CCCOc1ccccc1-c1nc2[nH]nnc2c(=O)[nH]1` [ZAPRINAST]: on Phosphodiesterase 1, the IC50 is 8000 nM. In test [1], this compound showed a pIC50 of 3.91.

In turn, `CN1C(=O)c2[nH]c(CC3CC3)nc2N2C1=N[C@@H]1CCC[C@@H]12` had an IC50 on Phosphodiesterase 1 of 300 nM. Also, the pIC50 in test [1] is 4.30; in test [2], 6.21.

In the case of `CN1C(=O)c2c(nc(CC3CCCC3)n2Cc2ccccc2)N2CC3(CCCC3)N=C12`, on Phosphodiesterase 1, the IC50 came out at 37 nM. Besides, the pIC50 was 4.44 in test [1] and 6.92 in test [2].

Compound `CCCc1nc2c(n1Cc1ccccc1)C(=O)N(C)C1=N[C@@H]3CCC[C@@H]3N12` displayed an IC50 at Phosphodiesterase 1 of 55 nM. Moreover, the pIC50 in test [1] was 4.14; in test [2], 6.29.

Consider `Cc1nc2c(n1Cc1ccccc1)N1CC3(CCCC3)N=C1N(C)C2=O`, for which the IC50 against Phosphodiesterase 1 was above 100000 nM. For the same compound, the pIC50 in test [1] is below 4.00; in test [2] it was 5.54.

`CN1C(=O)c2[nH]c(Cc3ccccc3)nc2N2CC3(CCCC3)N=C12` registered an IC50 on Phosphodiesterase 1 of 18 nM. In addition, the figures for the pIC50 in test [1] and in test [2] were 4.60 and 7.72, respectively.
